Measured values taken from ChEMBL document CHEMBL1949596, “Chromophenazines from the terrestrial Streptomyces sp. Ank 315” (2012).
Activity calls are given as the source filed them. The calls are words filed in the database; no cut-off is given here.

Legend:
Escherichia coli = experiment: Antimicrobial activity against Escherichia coli by agar diffusion method; format: functional
How it was run: (§1)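 Pure compounds applied to paper disks at 40 μg/disk and tested by agar diffusion against Bacillus subtilis, Escherichia coli, Staphylococcus aureus and the fungus Mucor miehei (Tü284). Activity was read from the agar plates.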

Rhizomucor miehei = experiment: Antimicrobial activity against Mucor miehei by agar diffusion method; format: functional; how it was run: as §1
Bacillus subtilis = experiment: Antimicrobial activity against Bacillus subtilis by agar diffusion method; format: functional; how it was run: as §1
Staphylococcus aureus = experiment: Antimicrobial activity against Staphylococcus aureus by agar diffusion method; format: functional, organism-based; how it was run: as §1

| SMILES | inhibition zone (IZ) (Escherichia coli) | inhibition zone (IZ) (Rhizomucor miehei) | inhibition zone (IZ) (Bacillus subtilis) | Activity (Escherichia coli) | Activity (Rhizomucor miehei) | Activity (Bacillus subtilis) | Activity (Staphylococcus aureus) |
| --- | --- | --- | --- | --- | --- | --- | --- |
| CC(C)=CCN1c2ccccc2Nc2c(C(=O)O)cc(C(=O)c3ccccc3)cc21 [CHROMOPHENAZINE D] | 10 mm | 10 mm | 10 mm |  |  |  |  |
| CC(C)=CCn1c2cc(=O)c3cc(C)ccc3c-2nc2ccccc21 |  |  |  | inactive | inactive | inactive | inactive |
| CC(C)=CCc1cc(=O)cc2n(C)c3cccc(C(=O)O)c3nc1-2 |  |  |  | inactive | inactive | inactive | inactive |
| CC(C)=CCn1c2cc(=O)ccc-2nc2c(C(N)=O)cccc21 |  |  |  | inactive | inactive | inactive | inactive |
| CC(C)=CCN1c2cc(C(=O)c3ccccc3)ccc2Nc2c(C(N)=O)cc(C(=O)c3ccccc3)cc21 |  |  |  | inactive | inactive | inactive | inactive |
| CC(C)=CCn1c2cc(=O)c3cc(C)ccc3c-2nc2c(C(=O)O)cccc21 |  |  |  | inactive | inactive | inactive | inactive |
